Among the data in ChEMBL document CHEMBL1134233, “Synthesis of phenylglycine derivatives as potent and selective antagonists of group III metabotropic glutamate receptors” (2001) are KDs and Inhibition values, retold here.

Experiment [1] is described as follows: Antagonist activity at Group III Metabotropic glutamate receptor in rat spinal cord; Not effective at 50 uM. Format: functional.
Experiment [2] in a line: Antagonist activity at Group III Metabotropic glutamate receptor in rat spinal cord; Not effective at 1 mM. Format: functional.
Experiment [3] in a line: Antagonist activity at Group III Metabotropic glutamate receptor in rat spinal cord. The format is functional. An outline of the steps:
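Neonatal rat spinal cord preparation. Concentration–response curves to the group III agonist (S)-AP4 were constructed with and without the antagonist, and an apparent KD was derived from the curve shift.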

Experiment [4] is described as follows: Antagonist activity at Group I Metabotropic glutamate receptor in rat spinal cord. Format: functional.
Experiment [5] in a line: Antagonist activity at Group II Metabotropic glutamate receptor in rat spinal cord. The format is functional. An outline of the steps:
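Neonatal rat spinal cord preparation. Concentration–response curves to (1S,3S)-ACPD or (2R,4R)-APDC were built with and without antagonist to give an apparent K_D. For weak antagonists, a single antagonist concentration was tested against a single agonist-induced response in triplicate and reported as % antagonism.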

Experiment [6] can be described thus: Antagonist activity at Group I Metabotropic glutamate receptor in rat spinal cord in the presence of (1S,3R)APCD at 1 mM as agonist challenge.
Experiment [7] is described as follows: Antagonist activity at Group I Metabotropic glutamate receptor in rat spinal cord; Not effective at 1 mM. The format is functional.
The nature of experiment [8]: Antagonist activity at Group III Metabotropic glutamate receptor in rat spinal cord in the presence of (S)AP4 at 100 uM as agonist challenge. Format: functional. In short, it runs like this:
(§1)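 Neonatal rat spinal cord, one-point assay run in triplicate. A single antagonist concentration was tested against a single agonist-evoked response, expressed as percent antagonism. The agonist was (2R,4R)-APDC for group II and (S)-AP4 for group III.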

Experiment [9] in a line: Antagonist activity at Group II Metabotropic glutamate receptor in rat spinal cord in the presence of (2R,4R)APDC at 1 uM as agonist challenge. Format: functional. In short, it runs like this:
as §1

Regarding `COc1cc(C(N)(C(=O)O)C2CC2)ccc1P(=O)(O)O` (centres undefined), in experiment [1], the KDs result was “No effect”.

In the case of `CC(N)(C(=O)O)c1cccc(CP(=O)(O)O)c1` (centres undefined), in experiment [2], the KDs entry was “No effect”. On to `CC(N)(C(=O)O)c1ccc(C(=O)O)cc1` (centres undefined), for which the results for the KDs in experiment [3], in experiment [4] and in experiment [5] were 227 µM, 144 µM and 479 µM, respectively.

As to `NC(C(=O)O)(c1ccc(P(=O)(O)O)cc1)C1CC1` (centres undefined), the KDs in [3] is 1.7 µM; in experiment [5] it was 53 µM. In addition, the Inhibition in [6] is 70%. Turning to `CC(N)(C(=O)O)c1ccc(P(=O)(O)O)c(Cl)c1` (centres undefined), the KDs in experiment [3] is 6.8 µM; in experiment [7] it was “No effect”; in [5], 726 µM.

Compound `Cc1cc(P(=O)(O)O)ccc1C(C)(N)C(=O)O` (centres undefined) yielded a KDs in [3] of 180 µM. Regarding `CCOP(=O)(O)c1ccc(C(C)(N)C(=O)O)cc1OC` (centres undefined), in experiment [8], the KDs was 13 µM. Regarding `CC(N)(C(=O)O)c1ccc(P(=O)(O)O)cc1` (centres undefined), the KDs is 9.2 µM in experiment [3], “No effect” in experiment [7] and 113 µM in [5].

As for `COc1cc(C(C)(N)C(=O)O)ccc1P(=O)(O)O` (centres undefined), the KDs was determined as 51 µM in experiment [9] and 4.8 µM in experiment [8]. Regarding `Cc1cc(C(C)(N)C(=O)O)ccc1P(=O)(O)O` (centres undefined), the KDs in experiment [3] was 5.5 µM.
